This passage reports EC50 and Activity results from ChEMBL document CHEMBL4118106 (J Med Chem, 2018).

Experiment [1] is described as follows: Inhibition of EGFP-fused MERS-CoV spike protein mediated cell-cell fusion between viral protein expressing human 293T cells and human HuH7 target cells after 4 hrs by inverted fluorescence microscopic analysis. Also on record: species or system Middle East respiratory syndrome-related coronavirus. The essentials:
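Huh-7 target cells expressing DPP4 were seeded at 5 × 10^4/well and kept at 37 °C for 5 h. Inhibitors were added, then 293T effector cells co-expressing S protein and EGFP (1 × 10^4/well); 293T/EGFP-only cells served as negative control. After 4 h coculture at 37 °C, fused and unfused cells were counted by fluorescence microscopy.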

Experiment [2] is described as follows: Binding affinity to NHR peptide HR1P in pH 7.2 phosphate buffer assessed as formation of alpha-helical complex at 50 uM after 30 mins by CD spectroscopic method. The essentials:
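Peptides were at 50 µM final in 50 mM PBS, pH 7.2. Equimolar HR1P/peptide mixtures were incubated at 25 °C for 30 min before CD scanning. α-Helicity was taken from [θ]222, where -33,000 deg cm2/dmol = 100% helix.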

Experiment [3] can be described thus: Binding affinity to NHR peptide HR1P in pH 7.2 phosphate buffer assessed as formation of alpha-helical complex at 200 uM after 30 mins by N-PAGE analysis. The essentials:
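Stapled peptide and HR1P, each 200 µM (in 50 mM PBS or ddH2O), were incubated together at 25 °C for 30 min. Samples in Tris-glycine native sample buffer were run on an 18% Tris-glycine gel (pH 8.3 buffer) at 120 V for 3 h at room temperature and stained with Coomassie blue R250.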

Activity calls are given as the source filed them. No cut-off for these calls is given here. Where a SMILES comes first, the peptide text is derived from it. Bridges are numbered along the chain shown (N, C = ends). [ ]: non-standard residue; d: D form. S5 = C=CCCC[C@](C)(N)C(=O)O

Take `CSCC[C@H](NC(=O)[C@H](CCC(=O)O)NC(=O)[C@H](Cc1ccc(O)cc1)NC(=O)[C@@H](NC(=O)[C@H](CC(C)C)NC(=O)[C@H](CC(=O)O)NC(=O)[C@H](CC(C)C)NC(C)=O)[C@@H](C)O)C(=O)N[C@@H](CC(C)C)C(=O)N[C@@H](CO)C(=O)N[C@@H](CC(C)C)C(=O)N[C@@]1(C)CCC/C=C/CCC[C@@](C)(C(=O)N[C@@H](C)C(=O)N[C@@H](CC(C)C)C(=O)N[C@@H](CC(N)=O)C(=O)N[C@@H](CCC(=O)O)C(=O)N[C@@H](CO)C(=O)N[C@@H](Cc2ccc(O)cc2)C(N)=O)NC(=O)[C@H](C(C)C)NC(=O)[C@H](C(C)C)NC(=O)[C@H](CCC(N)=O)NC1=O` (Ac-LDLTYEMLSL[S5]QVV[S5]ALNESY-NH2; staple (E) 11-15): the EC50 in experiment [1] is greater than 50 µM. Further, the result in experiment [2] and in experiment [3] was inactive.

What is called EC50 is the midpoint of the concentration-response curve.
